From ChEMBL document CHEMBL2062373, “Discovery of pyrroloaminopyrazoles as novel PAK inhibitors” (J Med Chem, 2012)

Legend:
Mus musculus [1] = assay: Free dug level in mouse xenografted with human M24 cells at 15 mg/kg, po BID for 15 days; type: ADME, organism-based; parameters: dose 15 mg/kg, route oral; conditions: in vivo, 360 h
How it was run: (§1)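 The read-out is free drug exposure, reported as unbound average concentration (free Cave) in nM. It was obtained from mice dosed orally at the stated regimen, sid or bid, during the xenograft efficacy study.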

[2] = Oral bioavailability in dog; type: ADME, organism-based, Canis lupus familiaris; conditions: in vivo
Homo sapiens [3] = species: Homo sapiens; assay: Inhibition of PCTAIRE; conditions: concentration not given here
[4] = Clearance in dog; type: ADME, organism-based, Canis lupus familiaris; conditions: in vivo
[5] = Metabolic stability in human liver microsomes assessed as extraction ratio; type: ADME, Microsome; conditions: read-out: ERH
[6] = Octanol/buffer partition coefficient, log D of the compound at pH 7.4; type: physicochemical
[7] = Clearance in rat at 5 mg/kg, iv and 10 mg/kg, po; type: ADME, organism-based; conditions: in vivo
[8] = target: T1, Glycogen synthase kinase-3 beta (Homo sapiens, UniProt P49841)
Target sequence in this assay (P49841 whole entry): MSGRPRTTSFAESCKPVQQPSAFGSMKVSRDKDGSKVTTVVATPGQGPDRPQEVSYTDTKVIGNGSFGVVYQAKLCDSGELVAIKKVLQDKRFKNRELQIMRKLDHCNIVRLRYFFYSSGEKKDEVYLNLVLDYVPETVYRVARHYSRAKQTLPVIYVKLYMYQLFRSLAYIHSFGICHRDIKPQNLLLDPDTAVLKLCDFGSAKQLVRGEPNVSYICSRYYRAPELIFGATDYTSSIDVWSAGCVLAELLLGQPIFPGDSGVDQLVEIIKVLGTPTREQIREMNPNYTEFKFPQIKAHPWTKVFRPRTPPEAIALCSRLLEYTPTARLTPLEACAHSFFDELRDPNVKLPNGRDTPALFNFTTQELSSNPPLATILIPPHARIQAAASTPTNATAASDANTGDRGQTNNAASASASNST

Mus musculus [9] = assay: Free dug level in mouse xenografted with human M24 cells at 7.5 mg/kg, po BID for 15 days; type: ADME, organism-based; parameters: dose 7.5 mg/kg, route oral; conditions: in vivo, 360 h; how it was run: as §1
[10] = target: T2, Mitogen-activated protein kinase 1 (Homo sapiens, UniProt P28482); assay: Inhibition of Erk2 at 1000 nM
[11] = Volume of distribution at steady state in rat at 5 mg/kg, iv and 10 mg/kg, po; type: ADME, organism-based; conditions: in vivo, read-out: Vdss
Homo sapiens [12] = species: Homo sapiens; assay: Inhibition of PKA at 1000 nM
Homo sapiens [13] = species: Homo sapiens; assay: Inhibition of RSK at 1000 nM
[14] = target: Serine/threonine-protein kinase MARK1 (Homo sapiens, UniProt Q9P0L2); assay: Inhibition of MARK1
Mus musculus [15] = assay: Free dug level in mouse xenografted with human M24 cells at 3.75 mg/kg, po BID for 15 days; type: ADME, organism-based; parameters: dose 3.75 mg/kg, route oral; conditions: in vivo, 360 h
[16] = target: Mitogen-activated protein kinase 3 (Homo sapiens) (UniProt P27361); assay: Inhibition of ERK1; conditions: concentration not given here
[17] = Oral bioavailability in rat at 10 mg/kg; type: ADME, organism-based; conditions: in vivo
HCT-116 [18] = assay: Antitumor activity against human HCT116 cells xenografted in mouse assessed as tumor growth inhibition at 20 mg/kg, po BID for 15 days; type: functional; conditions: HCT-116, 360 h, read-out: TGI
How it was run: (§2)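 HCT-116 colon carcinoma xenografts in mice. Compound given orally twice daily. Efficacy expressed as percent tumour growth inhibition (TGI).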

[19] = Efflux ratio of permeability from basolateral to apical side over apical to basolateral side in human Caco2 cells; type: ADME, cell-based; conditions: Caco-2
[20] = target: T1, Glycogen synthase kinase-3 beta; assay: Inhibition of GSK3beta at 1000 nM
Target sequence in this assay (P49841 whole entry, looked up): as the sequence (P49841 whole entry) above

[21] = Antitumor activity against human M24 cells xenografted in mouse assessed as tumor growth inhibition at 3.75 mg/kg, po BID for 15 days; type: functional; conditions: M24, 360 h, read-out: TGI
[22] = Antitumor activity against human M24 cells xenografted in mouse assessed as tumor growth inhibition at 15 mg/kg, po BID for 15 days; type: functional; conditions: M24, 360 h, read-out: TGI
[23] = Half life in rat at 5 mg/kg, iv and 10 mg/kg, po; type: ADME, organism-based; conditions: in vivo
[24] = Antitumor activity against human M24 cells xenografted in mouse assessed as tumor growth inhibition at 7.5 mg/kg, po BID for 15 days; type: functional; conditions: M24, 360 h, read-out: TGI
[25] = target: Cyclin-dependent kinase 2 (Homo sapiens, UniProt P24941)
[26] = target: AMP-activated protein kinase, AMPK (Homo sapiens) (UniProt P54646+O43741+P54619+Q9UGJ0+Q9Y478+Q13131+Q9UGI9); assay: Inhibition of AMPK at 1000 nM; type: protein-complex assay
[27] = target: T2, Mitogen-activated protein kinase 1; assay: Inhibition of Erk2
[28] = target: Serine/threonine-protein kinase PAK 4 (Homo sapiens, UniProt O96013); assay: Inhibition of PAK4-mediated GEF-H1 phosphorylation at Ser810 by cell based assay; conditions: read-out: EC50
[29] = Half life in dog; type: ADME, organism-based, Canis lupus familiaris; conditions: in vivo
HCT-116 [30] = assay: Antitumor activity against human HCT116 cells xenografted in mouse assessed as tumor growth inhibition at 12.5 mg/kg, po BID for 15 days; type: functional; conditions: HCT-116, 360 h, read-out: TGI; how it was run: as §2
[31] = target: T3, Serine/threonine-protein kinase D3 (Homo sapiens) (UniProt O94806); assay: Inhibition of PKD3; conditions: concentration not given here
T3 sequence (whole entry): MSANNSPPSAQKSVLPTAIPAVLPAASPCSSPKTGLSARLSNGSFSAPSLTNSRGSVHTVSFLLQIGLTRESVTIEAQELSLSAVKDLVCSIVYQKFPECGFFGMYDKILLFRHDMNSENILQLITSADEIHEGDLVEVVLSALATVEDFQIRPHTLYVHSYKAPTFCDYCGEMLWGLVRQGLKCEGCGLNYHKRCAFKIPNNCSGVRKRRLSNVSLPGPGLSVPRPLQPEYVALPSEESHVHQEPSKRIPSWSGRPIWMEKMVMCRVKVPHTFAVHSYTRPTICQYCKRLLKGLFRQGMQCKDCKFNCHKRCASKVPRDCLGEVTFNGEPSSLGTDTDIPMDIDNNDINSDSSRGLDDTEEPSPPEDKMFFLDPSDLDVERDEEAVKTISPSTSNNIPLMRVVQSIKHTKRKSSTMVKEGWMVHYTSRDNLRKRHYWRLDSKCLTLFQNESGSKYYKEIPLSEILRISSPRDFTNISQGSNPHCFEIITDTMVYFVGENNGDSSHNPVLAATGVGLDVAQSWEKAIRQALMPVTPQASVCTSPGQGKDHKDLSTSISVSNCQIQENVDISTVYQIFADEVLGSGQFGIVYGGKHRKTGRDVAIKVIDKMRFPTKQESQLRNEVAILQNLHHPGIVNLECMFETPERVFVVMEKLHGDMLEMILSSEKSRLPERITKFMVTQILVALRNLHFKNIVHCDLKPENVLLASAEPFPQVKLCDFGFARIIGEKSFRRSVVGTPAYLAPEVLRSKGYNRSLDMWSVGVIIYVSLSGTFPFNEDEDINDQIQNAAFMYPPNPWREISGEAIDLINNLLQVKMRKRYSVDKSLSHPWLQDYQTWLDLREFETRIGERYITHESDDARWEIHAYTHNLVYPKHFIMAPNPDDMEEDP

T2 sequence (P28482 whole entry): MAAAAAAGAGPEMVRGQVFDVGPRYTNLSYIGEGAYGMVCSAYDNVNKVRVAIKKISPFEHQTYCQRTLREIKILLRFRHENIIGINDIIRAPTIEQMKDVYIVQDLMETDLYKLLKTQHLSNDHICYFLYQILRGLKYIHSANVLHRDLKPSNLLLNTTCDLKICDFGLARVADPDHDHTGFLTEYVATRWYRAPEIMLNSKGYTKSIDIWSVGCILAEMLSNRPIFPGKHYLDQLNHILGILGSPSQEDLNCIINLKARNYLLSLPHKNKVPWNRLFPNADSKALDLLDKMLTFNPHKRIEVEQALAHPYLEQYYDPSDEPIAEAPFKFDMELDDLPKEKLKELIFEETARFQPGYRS
Mitogen-activated protein kinase 3 (Homo sapiens), sequence (P27361 whole entry): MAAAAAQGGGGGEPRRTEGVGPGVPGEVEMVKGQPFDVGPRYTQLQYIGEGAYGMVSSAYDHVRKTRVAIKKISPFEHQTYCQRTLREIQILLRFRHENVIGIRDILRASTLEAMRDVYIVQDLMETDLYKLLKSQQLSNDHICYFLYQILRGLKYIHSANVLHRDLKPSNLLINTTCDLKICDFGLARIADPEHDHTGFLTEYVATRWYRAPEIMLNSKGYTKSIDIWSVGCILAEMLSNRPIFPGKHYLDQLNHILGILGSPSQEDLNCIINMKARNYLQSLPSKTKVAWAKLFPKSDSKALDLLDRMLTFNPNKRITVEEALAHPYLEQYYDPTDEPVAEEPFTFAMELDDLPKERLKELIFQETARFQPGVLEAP
Serine/threonine-protein kinase MARK1, sequence (Q9P0L2 whole entry): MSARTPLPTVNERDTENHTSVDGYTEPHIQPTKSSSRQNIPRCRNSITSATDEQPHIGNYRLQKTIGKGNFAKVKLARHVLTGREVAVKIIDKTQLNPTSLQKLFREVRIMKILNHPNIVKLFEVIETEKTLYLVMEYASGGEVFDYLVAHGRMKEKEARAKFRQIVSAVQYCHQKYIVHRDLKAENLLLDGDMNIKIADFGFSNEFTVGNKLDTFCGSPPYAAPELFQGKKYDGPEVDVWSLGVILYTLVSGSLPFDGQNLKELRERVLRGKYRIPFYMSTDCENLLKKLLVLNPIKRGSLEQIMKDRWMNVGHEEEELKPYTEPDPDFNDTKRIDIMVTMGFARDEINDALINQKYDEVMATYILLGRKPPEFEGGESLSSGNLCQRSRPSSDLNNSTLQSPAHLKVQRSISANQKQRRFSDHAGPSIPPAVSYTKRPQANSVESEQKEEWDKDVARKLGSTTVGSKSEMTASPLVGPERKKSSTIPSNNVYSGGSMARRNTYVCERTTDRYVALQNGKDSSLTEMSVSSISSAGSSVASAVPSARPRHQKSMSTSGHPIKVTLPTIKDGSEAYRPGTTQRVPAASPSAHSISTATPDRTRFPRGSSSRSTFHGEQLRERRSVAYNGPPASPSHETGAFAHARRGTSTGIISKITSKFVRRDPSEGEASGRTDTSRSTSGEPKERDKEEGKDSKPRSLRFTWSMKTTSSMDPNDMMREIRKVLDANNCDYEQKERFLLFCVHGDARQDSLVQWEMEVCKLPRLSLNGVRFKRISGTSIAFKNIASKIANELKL
Serine/threonine-protein kinase PAK 4, sequence (O96013 whole entry): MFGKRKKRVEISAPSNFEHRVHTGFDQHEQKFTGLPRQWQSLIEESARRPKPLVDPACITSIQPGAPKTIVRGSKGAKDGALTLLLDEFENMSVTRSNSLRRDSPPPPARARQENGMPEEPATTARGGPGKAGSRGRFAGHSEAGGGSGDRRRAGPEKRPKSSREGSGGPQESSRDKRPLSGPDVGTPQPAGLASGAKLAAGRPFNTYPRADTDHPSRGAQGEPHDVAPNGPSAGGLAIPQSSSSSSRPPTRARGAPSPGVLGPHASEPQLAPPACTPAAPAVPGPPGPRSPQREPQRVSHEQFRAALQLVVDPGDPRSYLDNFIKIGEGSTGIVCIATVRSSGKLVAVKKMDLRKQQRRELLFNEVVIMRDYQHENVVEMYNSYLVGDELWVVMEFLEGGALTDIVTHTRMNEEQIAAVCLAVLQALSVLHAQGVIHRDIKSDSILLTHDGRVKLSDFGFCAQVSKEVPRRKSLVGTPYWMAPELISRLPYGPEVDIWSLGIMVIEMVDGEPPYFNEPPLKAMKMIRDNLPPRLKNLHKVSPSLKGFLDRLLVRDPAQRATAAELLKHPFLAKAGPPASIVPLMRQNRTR

For `CN(C)C[C@@H](OC(=O)N1Cc2c(NC(=O)C(C)(C)C)n[nH]c2C1(C)C)c1ccccc1`, which “Drug uptake(free)” value (Mus musculus [1]) is on record?
Its value is 50.5 nM.

And the bioavailability [2]?
The bioavailability was 20%.

What about the inhibition (Homo sapiens [3]) of the same compound?
The inhibition was greater than 40%.

And the clearance [4]?
The clearance was 12 mL/min/kg.

What about the hepatic extraction ratio [5] of the same compound?
The hepatic extraction ratio was 0.44.

What about the logD [6] of the same compound?
Its logD is 2.52.

And the clearance [7]?
The clearance was 52 mL/min/kg.

And the IC50 [8]?
Its IC50 is 227 nM.

What about the “Drug uptake(free)” value (Mus musculus [9]) of the same compound?
The value was 28.3 nM.

And the inhibition [10]?
The inhibition was greater than 70%.

What about the Vd [11] of the same compound?
Its Vd is 2.8 L/kg.

And the inhibition (Homo sapiens [12])?
Its inhibition is greater than 70%.

What about the inhibition (Homo sapiens [13]) of the same compound?
The inhibition was greater than 70%.

What about the IC50 [14] of the same compound?
The IC50 was 115 nM.

What about the “Drug uptake(free)” value (Mus musculus [15]) of the same compound?
The value was 5.3 nM.

What about the inhibition [16] of the same compound?
The inhibition was greater than 40%.

What about the bioavailability [17] of the same compound?
The bioavailability was 15%.

And the inhibition in vivo at 20 mg/kg (HCT-116 [18])?
The inhibition in vivo at 20 mg/kg was 52%.

And the efflux ratio [19]?
Its efflux ratio is 9.9.

And the inhibition [20]?
Its inhibition is greater than 70%.

And the inhibition in vivo at 3.75 mg/kg [21]?
Its inhibition in vivo at 3.75 mg/kg is 41%.

What about the inhibition in vivo at 15 mg/kg [22] of the same compound?
The inhibition in vivo at 15 mg/kg was 68%.

And the half-life [23]?
The half-life was 0.8 h.

What about the inhibition in vivo at 7.5 mg/kg [24] of the same compound?
Its inhibition in vivo at 7.5 mg/kg is 61%.

And the IC50 [25]?
Its IC50 is 450 nM.

And the inhibition [26]?
Its inhibition is greater than 70%.

And the IC50 [27]?
The IC50 was 170 nM.

What about the EC50 [28] of the same compound?
The EC50 was 4 nM.

And the half-life [29]?
Its half-life is 2.2 h.

What about the inhibition in vivo at 12.5 mg/kg (HCT-116 [30]) of the same compound?
The inhibition in vivo at 12.5 mg/kg was 37%.

And the inhibition [31]?
The inhibition was greater than 40%.
